Values after ≈ are worked out from the molar mass of the structure shown. Numbered stars: 1 amine (or outer) side, 2 acyl side, 3 side chain; on linkers, the order of the positions; unused ones are H or OH. Bridge positions count the residues as written; N and C are the ends. Square brackets hold non-standard residues; d marks the D form. Peptide text beside a SMILES is read from it. * marks the point of attachment. X1 = c1ccc(-c2ccc(N*)cc2)cc1; NH(2-ClPh) = Clc1ccccc1N*; Octanoyl = CCCCCCCC(=O)*; Dab = NCC[C@H](N)C(=O)O; CO = O=C([*:1])[*:2]
Columns and labels:
Pseudomonas aeruginosa [1] = experiment: Antibacterial activity against Pseudomonas aeruginosa ATCC 27853 after 18 hrs by 2 fold serial dilution method; assay type: functional; settings: ATCC 27853, 18 h
Procedure, shortened: (§1)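 Overnight cultures in nutrient or Mueller Hinton broth at 37 °C with shaking, diluted 50-fold into fresh MHB and grown 1.5–3 h to mid-log. Inoculum 5×10^5 CFU/mL in 2-fold serial dilutions, final range 32 to 0.015 μg/mL. MIC read visually after 18 h at 37 °C as the lowest concentration with no visible growth.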

[2] = (§2) Cytotoxicity against human HepG2 cells after 24 hrs by resazurin assay; assay type: cell-based; settings: HepG2 cells
Klebsiella pneumoniae [3] = experiment: Antibacterial activity against multidrug resistant Klebsiella pneumoniae ATCC 700603 after 18 hrs by 2 fold serial dilution method; assay type: functional; settings: Klebsiella pneumoniae, 700603, 18 h
Procedure, shortened: (§3)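 Overnight cultures at 37 °C in nutrient or Mueller Hinton broth with shaking were diluted 50-fold in MHB and grown 1.5–3 h to mid-log phase. The inoculum was 5×10^5 CFU/mL in MHB. Compounds were 2-fold serially diluted, final 32 to 0.015 μg/mL. After 18 h at 37 °C, the MIC was read visually as the lowest concentration with no visible growth.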

Staphylococcus aureus [4] = experiment: microbe, parasite or virus in culture; settings: ATCC 25923, 18 h
Klebsiella pneumoniae [5] = experiment: Antibacterial activity against Klebsiella pneumoniae ATCC 13883 after 18 hrs by 2 fold serial dilution method; assay type: functional; settings: ATCC 13883, 18 h; procedure, shortened: as §1
Acinetobacter baumannii [6] = experiment: Antibacterial activity against clinical isolate carbapenem and polymyxin resistant Acinetobacter baumannii Ptyela 100734512:2 after 18 hrs by 2 fold serial dilution method; assay type: functional; settings: Ptyela 100734512:2, 18 h
Procedure, shortened: (§4)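 Polymyxin-resistant clinical isolates were grown overnight at 37 °C in NB or MHB with shaking, diluted 50-fold in MHB and grown 1.5–3 h to mid-log phase. The inoculum was 5×10^5 CFU/mL. Compounds were 2-fold broth serial dilutions, final 32 to 0.015 μg/mL; the polymyxin controls ran 128–0.06 μg/mL. The MIC was the lowest concentration with no visible growth after 18 h at 37 °C.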

Klebsiella pneumoniae [7] = experiment: Antibacterial activity against Klebsiella pneumoniae ATCC BAA-2146 expressing NDM-1 after 18 hrs by 2 fold serial dilution method; assay type: functional; settings: ATCC BAA-2146, 18 h; procedure, shortened: as §3
Escherichia coli [8] = experiment: Antibacterial activity against Escherichia coli ATCC 25922 after 18 hrs by 2 fold serial dilution method; assay type: functional; settings: ATCC 25922, 18 h; procedure, shortened: as §1
Acinetobacter baumannii [9] = experiment: Antibacterial activity against Acinetobacter baumannii ATCC 19606 after 18 hrs by 2 fold serial dilution method; assay type: functional; settings: ATCC 19606, 18 h; procedure, shortened: as §1
Pseudomonas aeruginosa [10] = experiment: Antibacterial activity against clinical isolate polymyxin resistant Pseudomonas aeruginosa PA9704 after 18 hrs by 2 fold serial dilution method; assay type: functional; settings: PA9704, 18 h; procedure, shortened: as §4
Klebsiella pneumoniae [11] = experiment: Antibacterial activity against clinical isolate carbapenem and polymyxin resistant Klebsiella pneumoniae Koprana 100650661:1 after 18 hrs by 2 fold serial dilution method; assay type: functional; settings: Koprana 100650661:1, 18 h; procedure, shortened: as §4
Escherichia coli [12] = experiment: Antibacterial activity against Escherichia coli after 24 hrs by macrobroth dilution method; assay type: functional
Klebsiella pneumoniae [13] = experiment: Antibacterial activity against clinical isolate carbapenem and polymyxin resistant Klebsiella pneumoniae 138-16357-20362 after 18 hrs by 2 fold serial dilution method; assay type: functional; settings: 138-16357-20362, 18 h; procedure, shortened: as §4
Pseudomonas aeruginosa [14] = experiment: Antibacterial activity against Pseudomonas aeruginosa after 24 hrs by macrobroth dilution method; assay type: functional
Pseudomonas aeruginosa [15] = experiment: Antibacterial activity against clinical isolate polymyxin resistant Pseudomonas aeruginosa FADDI-PA070 after 18 hrs by 2 fold serial dilution method; assay type: functional; settings: FADDI-PA070, 18 h; procedure, shortened: as §4
Staphylococcus aureus [16] = experiment: Antibacterial activity against Staphylococcus aureus after 24 hrs by macrobroth dilution method; assay type: functional
Pseudomonas aeruginosa [17] = experiment: Antibacterial activity against Pseudomonas aeruginosa after 16 to 20 hrs by 2 fold broth microdilution method; assay type: functional
Acinetobacter baumannii [18] = experiment: Antibacterial activity against Acinetobacter baumannii after 16 to 20 hrs by 2 fold broth microdilution method; assay type: functional
Escherichia coli [19] = experiment: Antibacterial activity against Escherichia coli after 16 to 20 hrs by 2 fold broth microdilution method; assay type: functional
Klebsiella pneumoniae [20] = experiment: Antibacterial activity against Klebsiella pneumoniae after 16 to 20 hrs by 2 fold broth microdilution method; assay type: functional
[21] = Cytotoxicity against HK2 cells assessed as LDH release by Western blot analysis; assay type: cell-based, HK-2; settings: human
[22] = Cytotoxicity against HK2 cells assessed as GGT release by Western blot analysis; assay type: cell-based, HK-2; settings: human
[23] = (§5) Cytotoxicity against HEK293 cells after 24 hrs by resazurin assay; assay type: cell-based; settings: human, HEK293 cells
Escherichia coli [24] = experiment: Antibacterial activity against Escherichia coli ATCC 26 after 18 hrs by 2 fold serial dilution method; assay type: functional; settings: ATCC 26, 18 h; procedure, shortened: as §3
HepG2 = experiment: as §2; assay type: cell-based; settings: hepg2, 24 h
HEK293 = experiment: as §5; assay type: cell-based; settings: human, hek293, 24 h
[25] = primary human renal proximal tubule epithelial cells, read-out: CC50

Molecule | MIC (Pseudomonas aeruginosa [1]) | CC50 at 24 h [2] | MIC (Klebsiella pneumoniae [3]) | MIC (Staphylococcus aureus [4]) | MIC (Klebsiella pneumoniae [5]) | MIC (Acinetobacter baumannii [6]) | MIC (Klebsiella pneumoniae [7]) | MIC (Escherichia coli [8]) | MIC (Acinetobacter baumannii [9]) | MIC (Pseudomonas aeruginosa [10]) | MIC (Klebsiella pneumoniae [11]) | MIC (Klebsiella pneumoniae [13]) | MIC (Pseudomonas aeruginosa [15]) | also measured
CCCCCCCC(=O)N[C@@H](CCN)C(=O)N[C@H](C(=O)N[C@@H](CCN)C(=O)N[C@H]1CCNC(=O)[C@H]([C@@H](C)O)NC(=O)[C@H](CCNC(=O)[C@@H](N)CCCNC(=N)N)NC(=O)[C@H](CCN)NC(=O)[C@H](CC(C)C)NC(=O)[C@@H](Cc2ccccc2)NC(=O)[C@H](CCN)NC1=O)[C@@H](C)O (Octanoyl-[Dab]T[Dab][Dab][Dab][dF]L[Dab][Dab](Arg)T; lactam 4-C) | 32 µg/mL (≈ 23.8 µM) | > 300 µM | 8 µg/mL (≈ 5.95 µM) | > 32 µg/mL | 32 µg/mL (≈ 23.8 µM) | > 32 µg/mL | 8 µg/mL (≈ 5.95 µM) | 32 µg/mL (≈ 23.8 µM) | 16 µg/mL (≈ 11.9 µM) | > 32 µg/mL | > 32 µg/mL | > 32 µg/mL | > 32 µg/mL | MIC (Escherichia coli [12]): 0.16 µg/mL (≈ 0.119 µM); MIC (Pseudomonas aeruginosa [14]): 0.03 µg/mL (≈ 0.0223 µM); MIC (Staphylococcus aureus [16]): 2 µg/mL (≈ 1.49 µM)
CC(C)C[C@@H]1NC(=O)[C@@H](Cc2ccccc2)NC(=O)[C@H](CCN)NC(=O)[C@@H](NC(=O)[C@H](CCN)NC(=O)[C@@H](NC(=O)[C@H](CCN)NC(=O)Nc2ccccc2Cl)[C@@H](C)O)CCNC(=O)[C@H]([C@@H](C)O)NC(=O)[C@H](CCN)NC(=O)[C@H](CCN)NC1=O ({NH(2-ClPh)-CO}-[Dab]T[Dab][Dab][Dab][dF]L[Dab][Dab]T; lactam 4-C) | 0.5 µg/mL (≈ 0.411 µM) | > 300 µM | 2 µg/mL (≈ 1.64 µM) | > 32 µg/mL | 2 µg/mL (≈ 1.64 µM) | > 32 µg/mL | 4 µg/mL (≈ 3.29 µM) | 1 µg/mL (≈ 0.822 µM) | 1 µg/mL (≈ 0.822 µM) | > 32 µg/mL | > 32 µg/mL | > 32 µg/mL | > 32 µg/mL | MIC90 (Pseudomonas aeruginosa [17]): 2 µg/mL (≈ 1.64 µM); MIC90 (Acinetobacter baumannii [18]): 4 µg/mL (≈ 3.29 µM); MIC90 (Escherichia coli [19]): 2 µg/mL (≈ 1.64 µM); MIC90 (Klebsiella pneumoniae [20]): 4 µg/mL (≈ 3.29 µM)
CC(C)C[C@@H]1NC(=O)[C@@H](Cc2ccccc2)NC(=O)[C@H](CCN)NC(=O)[C@@H](NC(=O)[C@H](CCN)NC(=O)[C@@H](NC(=O)[C@H](CCN)NC(=O)Nc2ccc(-c3ccccc3)cc2)[C@@H](C)O)CCNC(=O)[C@H]([C@@H](C)O)NC(=O)[C@H](CCN)NC(=O)[C@H](CCN)NC1=O ({X1-CO}-[Dab]T[Dab][Dab][Dab][dF]L[Dab][Dab]T; lactam 4-C) | 1 µg/mL (≈ 0.795 µM) | 316 µM | 2 µg/mL (≈ 1.59 µM) | 32 µg/mL (≈ 25.4 µM) | 2 µg/mL (≈ 1.59 µM) | 16 µg/mL (≈ 12.7 µM) | 1 µg/mL (≈ 0.795 µM) | 2 µg/mL (≈ 1.59 µM) | 1 µg/mL (≈ 0.795 µM) | 8 µg/mL (≈ 6.36 µM) | 16 µg/mL (≈ 12.7 µM) | > 32 µg/mL | 16 µg/mL (≈ 12.7 µM) | CC50 [21, 25]: > 128 µg/mL; CC50 [22, 25]: > 128 µg/mL; CC50 at 24 h [23]: > 300 µM; MIC (Escherichia coli [24]): 2.5 µg/mL (≈ 1.99 µM)
GENTAMICIN |  |  |  |  |  |  |  |  |  |  |  |  |  | CC50 (HepG2): > 300 µM; CC50 ([21]; hk-2): 33 µg/mL; CC50 ([22]; hk-2): 33 µg/mL; CC50 (HEK293): > 300 µM
